# Measurements gathered from unrelated publications.
# Each line is one published result; the experiments were not run side by side.
# Target: Tyrosine-protein kinase TXK (TXK, Homo sapiens, UniProt P42681)
# Tested at: 1 µM
# One construct used (P42681 1-527): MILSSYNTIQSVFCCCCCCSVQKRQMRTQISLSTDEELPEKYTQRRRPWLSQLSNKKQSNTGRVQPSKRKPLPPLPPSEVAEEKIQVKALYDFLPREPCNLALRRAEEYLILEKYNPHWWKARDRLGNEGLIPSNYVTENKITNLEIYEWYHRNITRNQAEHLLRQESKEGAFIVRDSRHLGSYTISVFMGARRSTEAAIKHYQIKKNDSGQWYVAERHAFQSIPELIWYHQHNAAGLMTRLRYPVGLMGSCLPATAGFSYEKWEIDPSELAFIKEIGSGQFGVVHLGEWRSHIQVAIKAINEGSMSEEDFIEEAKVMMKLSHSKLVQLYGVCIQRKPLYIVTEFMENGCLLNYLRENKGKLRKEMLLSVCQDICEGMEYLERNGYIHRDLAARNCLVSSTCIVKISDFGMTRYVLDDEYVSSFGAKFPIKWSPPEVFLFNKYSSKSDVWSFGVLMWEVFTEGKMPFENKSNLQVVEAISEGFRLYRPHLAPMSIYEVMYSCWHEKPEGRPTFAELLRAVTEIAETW
Compound,assay,remaining binding
COc1cnc(Nc2cccc(S(N)(=O)=O)c2)nc1N1CCN(c2ccccc2)C(=O)C1,"binding, competition with immobilised ligand",100%
C[C@@H]1CCN(c2nccc(-c3cnn4ncccc34)n2)C1,binding,100%
CCN1CCN(Cc2ccc(C(=O)Nc3ccc(C)c(Oc4ccc5c(c4)CC(=O)N5)c3)cc2C(F)(F)F)CC1,"binding, competition with immobilised ligand",100%
Cn1nc(C(F)(F)F)cc1-c1cnc(N2CCc3cc(S(=O)(=O)Nc4c(F)cc(Cl)cc4F)cc(N4CCCC4=O)c32)nc1,"binding, competition with immobilised ligand",100%
O=C(NCCCN1CCOCC1)c1ccc(Nc2nccc(-c3cc4ccccc4s3)n2)cc1,"binding, competition with immobilised ligand",86%
CC1=C(C#N)[C@@H](c2ccc3[nH]nc(C)c3c2)C(C#N)=C(c2ccc(Cl)cc2)N1,"binding, competition with immobilised ligand",88.1%
Nc1ncc2c(n1)-c1c([nH]c3ccc(C#CC4CC4)cc13)CCCC2,"binding, competition with immobilised ligand",99%
CCCOc1ccc([C@@H]2[C@@H](C(=O)O)[C@H](c3ccc4c(c3)OCO4)CN2CC(=O)Nc2c(CC)cccc2CC)cc1,"binding, competition with immobilised ligand",100%
N[C@H]1CCN(c2nccc(-c3cnn4ncccc34)n2)C1,binding,100%
CNC(=O)[C@@H]1CC[C@@H](n2c(-c3ccc4cnccc4c3)nc3ccc(C(=O)NCc4cccc(C(N)=O)c4)cc32)C1,"binding, competition with immobilised ligand",100%
CC1CCCN1c1nccc(-c2cnn3ncccc23)n1 (stereo not shown),binding,100%
O=C(NCCCN1CCOCC1)c1ccc(Nc2ncc(Cl)c(-c3ccc(Cl)s3)n2)cc1,"binding, competition with immobilised ligand",99%
O=C(Nc1c[nH]nc1C(=O)NC1CCNCC1)c1cc(F)cc(F)c1,"binding, competition with immobilised ligand",100%
c1cnn2ncc(-c3ccnc(N4CCC45COC5)n3)c2c1,binding,100%
C[C@H](NC(=O)c1cnc2n1[C@](C)(Cc1ccc(C#N)cc1)C(=O)N2c1cc(Cl)c(F)c(Cl)c1)C(=O)NC1(c2ccccn2)CC1,"binding, competition with immobilised ligand",90%
Cc1cnn2ncc(-c3ccnc(N(C)C)n3)c2c1,binding,100%
Cc1nc(N2CC[C@@H](O)C2)ncc1-c1cc(C(F)(F)F)cc2[nH]ncc12,"binding, competition with immobilised ligand",100%
CN(CCCC(F)(F)F)c1nccc(-c2cnn3ncccc23)n1,binding,87%
CNCc1ccccc1-c1csc([C@H](C)Nc2nc(C)nc3cc(OC)c(OC)cc23)c1,"cell-free assay, competition with immobilised ligand",100%
O=C(c1ccc(Nc2ncc(Cl)c(-c3ccc(Cl)s3)n2)cc1)N1CCC(N2CCCC2)CC1,"binding, competition with immobilised ligand",80%
CCS(=O)(=O)c1cc2cc(C[C@@](O)(CC(C)(C)c3ccc(F)cc3C(N)=O)C(F)(F)F)[nH]c2cn1,"cell-free assay, competition with immobilised ligand",97%
COc1ccnn2ncc(-c3ccnc(N(C)C)n3)c12,binding,100%
